Laboratory results taken from ChEMBL document CHEMBL1159067, “Benzimidazole- and indole-substituted 1,3'-bipyrrolidine benzamides as histamine H3 receptor antagonists” (Bioorg Med Chem Lett, 2010).
Values after ≈ are worked out from the molar mass of the structure shown. Active and inactive are the calls of the source. The rule behind the calls is not given here.

Tests used:
[1] = Permeability by PAMPA; format: ADME; details: read-out: permeability
Summary of the method: (§1)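 Passive permeability was measured by PAMPA, or by its blood–brain barrier variant PAMPA–BBB. Each gives effective permeability in units of 10^-6 cm/s.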

[2] = Tmax in rat plasma at 10 mg/kg, ip; format: ADME, organism-based; parameters: dose 10 mg/kg, route intraperitoneal
[3] = Aqueous solubility at pH 3.1; format: physicochemical; details: aqueous medium
[4] = AUC in rat brain at 10 mg/kg, ip; format: ADME, organism-based; parameters: dose 10 mg/kg, route intraperitoneal
[5] = Oral bioavailability in rat at 10 mg/kg; format: ADME, organism-based; details: in vivo
[6] = AUC in rat plasma at 10 mg/kg, ip; format: ADME, organism-based; parameters: dose 10 mg/kg, route intraperitoneal
[7] = Fraction unbound in rat brain at 10 mg/kg, ip; format: ADME, organism-based; parameters: dose 10 mg/kg, route intraperitoneal
[8] = AUC in rat at 10 mg/kg, po; format: ADME, organism-based; parameters: dose 10 mg/kg, route oral; details: plasma
[9] = Cmax in rat at 10 mg/kg, po; format: ADME, organism-based; parameters: dose 10 mg/kg, route oral; details: in vivo
[10] = Plasma clearance in rat at 2 mg/kg, iv; format: ADME, organism-based; parameters: dose 2 mg/kg, route intravenous
[11] = Volume of distribution at steady state in rat at 2 mg/kg, iv; format: ADME, organism-based; parameters: dose 2 mg/kg, route intravenous; details: in vivo, read-out: Vdss
[12] = Tmax in rat brain at 10 mg/kg, ip; format: ADME, organism-based; parameters: dose 10 mg/kg, route intraperitoneal
[13] = Cmax in rat brain at 10 mg/kg, ip; format: ADME, organism-based; parameters: dose 10 mg/kg, route intraperitoneal
[14] = Half life in rat at 10 mg/kg, po; format: ADME, organism-based; parameters: dose 10 mg/kg, route oral; details: in vivo
[15] = Blood-brain barrier permeability by PAMPA-BBB assay; format: ADME; summary of the method: as §1
[16] = Tmax in rat at 10 mg/kg, po; format: ADME, organism-based; parameters: dose 10 mg/kg, route oral; details: in vivo
[17] = Cmax in rat plasma at 10 mg/kg, ip; format: ADME, organism-based; parameters: dose 10 mg/kg, route intraperitoneal
[18] = molecular target: Histamine H3 receptor (Homo sapiens, UniProt Q9Y5N1); assay: Displacement of [3H](R)-alpha-methylhistamine from human cloned histamine H3 receptor expressed in HEK293T cells by liquid scintillation spectrometry; format: cell-based, HEK-293T
Histamine H3 receptor (Homo sapiens, UniProt Q9Y5N1), sequence (Q9Y5N1 whole entry): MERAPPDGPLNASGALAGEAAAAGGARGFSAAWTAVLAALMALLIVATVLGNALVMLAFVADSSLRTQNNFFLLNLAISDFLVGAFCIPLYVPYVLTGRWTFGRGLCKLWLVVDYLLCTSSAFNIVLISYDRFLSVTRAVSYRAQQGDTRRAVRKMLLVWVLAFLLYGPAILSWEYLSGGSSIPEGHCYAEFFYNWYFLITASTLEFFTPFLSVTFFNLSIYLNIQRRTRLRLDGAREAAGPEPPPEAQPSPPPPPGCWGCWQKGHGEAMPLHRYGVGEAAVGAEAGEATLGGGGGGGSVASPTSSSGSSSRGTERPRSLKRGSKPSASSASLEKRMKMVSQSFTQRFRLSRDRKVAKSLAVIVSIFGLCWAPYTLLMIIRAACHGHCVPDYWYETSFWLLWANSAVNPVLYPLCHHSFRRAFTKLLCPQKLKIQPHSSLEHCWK

[19] = Tmax in rat plasma at 30 mg/kg, ip; format: ADME, organism-based; parameters: dose 30 mg/kg, route intraperitoneal
[20] = Cmax in rat brain at 30 mg/kg, ip; format: ADME, organism-based; parameters: dose 30 mg/kg, route intraperitoneal
[21] = Ratio of AUC in rat brain to plasma at 30 mg/kg, ip; format: ADME, organism-based; parameters: dose 30 mg/kg, route intraperitoneal; details: brain and plasma
Summary of the method: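 Rats given a single 30 mg/kg intraperitoneal injection. Brain and plasma exposure were measured, with Cmax and Tmax recorded for each. The ratio is brain AUC (h ng/mL) divided by plasma AUC.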

[22] = Tmax in rat brain at 30 mg/kg, ip; format: ADME, organism-based; parameters: dose 30 mg/kg, route intraperitoneal
[23] = AUC in rat plasma at 30 mg/kg, ip; format: ADME, organism-based; parameters: dose 30 mg/kg, route intraperitoneal
[24] = AUC in rat brain at 30 mg/kg, ip; format: ADME, organism-based; parameters: dose 30 mg/kg, route intraperitoneal
[25] = test system: Rattus norvegicus; assay: Reversal of delay-induced retention deficit behavior in ip dosed rat assessed as differential novel and familiar object recognition; format: functional; details: read-out: MED
Summary of the method: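 Rats received test compound ip at 0.1, 0.3, 1 or 3 mg/kg, or vehicle, before the learning trial. Exploration of the novel and familiar objects was then scored. Groups were compared with vehicle, with significance at p <0.03 and p <0.005.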

[26] = test system: Rattus norvegicus; assay: Decrease in (R)-alpha-methylhistamine-induced water intake in rat at 10 mg/kg, ip; format: functional, organism-based; parameters: dose 10 mg/kg
Summary of the method: (§2)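 Water intake was induced in rats by the H3R agonist (R)-α-methylhistamine, which acts via central H3R. Antagonist was dosed ip. Significance was p <0.05 versus vehicle and versus (R)-α-methylhistamine alone.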

[27] = Cmax in rat plasma at 30 mg/kg, ip; format: ADME, organism-based; parameters: dose 30 mg/kg, route intraperitoneal
[28] = Fraction unbound in rat brain at 30 mg/kg, ip; format: ADME, organism-based; parameters: dose 30 mg/kg, route intraperitoneal
[29] = molecular target: Histamine H3 receptor (Rattus norvegicus, UniProt Q9QYN8); assay: Binding affinity to rat histamine H3 receptor
Histamine H3 receptor (Rattus norvegicus, UniProt Q9QYN8), sequence (Q9QYN8 whole entry): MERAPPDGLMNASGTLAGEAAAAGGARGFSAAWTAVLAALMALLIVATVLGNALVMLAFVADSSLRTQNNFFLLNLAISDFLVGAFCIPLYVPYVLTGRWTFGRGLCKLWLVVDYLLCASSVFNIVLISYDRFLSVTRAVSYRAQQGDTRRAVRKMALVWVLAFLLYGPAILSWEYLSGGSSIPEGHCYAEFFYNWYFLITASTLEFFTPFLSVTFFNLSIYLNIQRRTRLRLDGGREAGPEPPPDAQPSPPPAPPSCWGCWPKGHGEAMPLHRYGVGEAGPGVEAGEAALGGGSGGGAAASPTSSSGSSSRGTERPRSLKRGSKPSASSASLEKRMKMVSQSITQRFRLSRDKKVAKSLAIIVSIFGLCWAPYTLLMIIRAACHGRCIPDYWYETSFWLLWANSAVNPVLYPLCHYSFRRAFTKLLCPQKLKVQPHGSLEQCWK

[30] = test system: Rattus norvegicus; assay: Decrease in (R)-alpha-methylhistamine-induced water intake in rat at 30 mg/kg, ip; format: functional, organism-based; parameters: dose 30 mg/kg; summary of the method: as §2
[31] = test system: Caco-2; assay: Ratio of permeability across basolateral to apical side over apical to basolateral side of human Caco-2 cell membrane
[32] = Permeability across apical to basolateral side of human Caco-2 cell membrane; format: ADME, cell-based; details: read-out: permeability

For `O=C(c1ccc(Cn2cnc3ccccc32)cc1)N1CC[C@H](N2CCCC2)C1`, the Papp [1] was 3 nm/s, the Tmax [2] was 1 h and the solubility [3] was 0.051 mg/mL (≈ 136 µM). The AUC [4] was 0.231 µg·h/mL, the bioavailability [5] was 93% and the AUC [6] was 1.04 µg·h/mL. The fraction unbound [7] was 0.138, the AUC [8] was 2.74 µg·h/mL and the Cmax [9] was 1.75 µg/mL. The clearance [10] was 3.36 L/h/kg, the Vd [11] was 3.6 L/kg and the Tmax [12] was 1 h. For the same compound, the Cmax [13] was 0.245 µM, the half-life [14] was 1.3 h and the pBBB [15] was 3.7 ×10⁻⁶ cm/s. The Tmax [16] was 0.4 h and the Cmax [17] was 0.388 µg/mL.

`Cc1nc2ccccc2n1Cc1ccc(C(=O)N2CC[C@H](N3CCCC3)C2)cc1` gave a Papp [1] of 3 nm/s, a solubility [3] of 0.032 mg/mL (≈ 82.4 µM) and a pBBB [15] of 4 ×10⁻⁶ cm/s.

`CN(C)C1CCN(C(=O)c2ccc(Cn3cnc4ccccc43)cc2)C1` (stereo unspecified) gave a Ki [18] of 0.39 µM.

For `O=C(c1ccc(Cn2ccc3cc(Cl)ccc32)cc1)N1CC[C@H](N2CCCC2)C1`, the Papp [1] was 78 nm/s, the solubility [3] was 0.01 mg/mL (≈ 24.5 µM) and the Ki [18] was 0.13 µM. The pBBB [15] was 8.1 ×10⁻⁶ cm/s.

`O=C(c1ccc(Cn2c(-c3ccccc3)nc3ccccc32)cc1)N1CCC(N2CCCC2)C1` (stereo unspecified) showed a Ki [18] of 0.01 µM.

Compound `O=C(c1ccc(Cn2ccc3ccccc32)cc1)N1CC[C@H](N2CCCC2)C1` has a Papp [1] of 83 nm/s, a solubility [3] of 0.028 mg/mL (≈ 75 µM) and a Ki [18] of 0.015 µM. It also gave a pBBB [15] of 9.4 ×10⁻⁶ cm/s.

For `CN(C)[C@@H]1CCN(C(=O)c2ccc(Cn3c(-c4ccccc4)nc4ccccc43)cc2)C1`, the Ki [18] was 0.44 µM.

`O=C(c1ccc(Cn2ccc3cccc(Cl)c32)cc1)N1CC[C@H](N2CCCC2)C1` showed a Papp [1] of 65 nm/s, a Tmax [19] of 0.5 h and a Cmax [20] of 16 µM. The solubility [3] was 0.018 mg/mL (≈ 44.1 µM), the Kp [21] was 6.9 and the bioavailability [5] was 5%. For the same compound, the Tmax [22] was 0.5 h, the AUC [8] was 0.063 µg·h/mL and the Ki [18] was 0.0025 µM. The Cmax [9] was 0.022 µg/mL, the AUC [23] was 2.18 µg·h/mL and the AUC [24] was 15 µg·h/mL. The clearance [10] was 6.72 L/h/kg, the Vd [11] was 7.3 L/kg and the minimal effective dose [25] was 0.3 mg/kg. For the same compound, the Activity [26] was “Active”, the half-life [14] was 1.9 h and the Cmax [27] was 1.09 µg/mL. The fraction unbound [28] was 0.035, the Ki [29] was 0.0217 µM and the pBBB [15] was 7 ×10⁻⁶ cm/s. For the same compound, the Activity [30] was “Active” and the Tmax [16] was 1.2 h.

With `O=C(c1ccc(Cn2ccc3ccc(Cl)cc32)cc1)N1CC[C@H](N2CCCC2)C1` the Papp [1] was 73 nm/s, the solubility [3] was 0.013 mg/mL (≈ 31.9 µM) and the Ki [18] was 0.15 µM. The pBBB [15] was 8.6 ×10⁻⁶ cm/s.

With `CN(C)C1CCN(C(=O)c2ccc(Cn3c(-c4ccccc4)nc4ccccc43)cc2)C1` (stereo unspecified) the Papp [1] was 44 nm/s, the solubility [3] was greater than 0.1 mg/mL and the Ki [18] was 0.1 µM. It also gave a Ratio [31] of 1.3, a pBBB [15] of 9.4 ×10⁻⁶ cm/s and a Papp A→B [32] of 849 nm/s.

In the case of `Cc1nc2ccccc2n1Cc1ccc(C(=O)N2CCC(N(C)C)C2)cc1` (stereo unspecified), the Ki [18] is reported as 0.017 µM.

With `CN(C)C1CCN(C(=O)c2ccc(Cn3c(-c4ccccn4)nc4ccccc43)cc2)C1` (stereo unspecified) the Ki [18] was 0.235 µM.

For `CCN(C)C1CCN(C(=O)c2ccc(Cn3c(-c4ccccc4)nc4ccccc43)cc2)C1` (stereo unspecified), the Ki [18] was 0.091 µM.

With `O=C(c1ccccc1Cn1cnc2ccccc21)N1CCC(N2CCCC2)C1` (stereo unspecified) the Ki [18] was 4 µM.

`O=C(c1cccc(Cn2cnc3ccccc32)c1)N1CCC(N2CCCC2)C1` (stereo unspecified) gave a Ki [18] of 0.4 µM.

`CN(C)[C@H]1CCN(C(=O)c2ccc(Cn3c(-c4ccccc4)nc4ccccc43)cc2)C1` gave a Ki [18] of 0.065 µM.

In the case of `CN(CCO)C1CCN(C(=O)c2ccc(Cn3c(-c4ccccc4)nc4ccccc43)cc2)C1` (stereo unspecified), the Ki [18] is reported as 1.2 µM.
